The list is not random: actives were taken first. Their share in the collection is about 3.5%.
MrgX1 allo act: human MrgX1 positive allosteric modulation, primary screen. AID 588675. Q96LB2. B-score at 10 µM. 0.63% of 310,000 active. MrgX1-HEK293, Fluo-4 calcium flux, FDSS; hits give high values;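 active means plate-corrected calcium response at least 3 library SD above typical, normal starting fluorescence, not activating the receptor alone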;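 further: compound read alongside a low EC10 to EC30 dose of BAM8-22 agonist; peak minus trough fluorescence over baseline measured at the second addition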
RGS4 block: inhibitors of human RGS4. 0.45% of 310,000 active. B-score at 10 µM. AID 463165. HEK293 M3R/RGS4 inducible, Fluo-4 calcium flux; hits give high values; triggered by carbachol at its EC20;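 active means B-score, a plate-corrected calcium signal, over three deviations above library mean, with baseline fluorescence within five deviations of library mean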;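 further: RGS4 expression induced by doxycycline in cells with stable M3 receptor; B-score is computed from the integrated fluorescence ratio over baseline after carbachol; higher B-score means a larger calcium signal and so more RGS4 inhibition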
Target sequence (P49798 whole entry, looked up): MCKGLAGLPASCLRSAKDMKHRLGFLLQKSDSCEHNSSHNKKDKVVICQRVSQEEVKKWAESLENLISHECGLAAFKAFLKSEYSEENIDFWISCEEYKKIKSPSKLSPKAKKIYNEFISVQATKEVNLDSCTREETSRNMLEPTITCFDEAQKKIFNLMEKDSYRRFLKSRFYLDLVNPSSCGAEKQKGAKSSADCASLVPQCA
MrgX1 ag: agonists of human MrgX1 receptor; MrgX1-HEK293 cells, Fluo-4 calcium fluorescence, agonist mode; hits give high values; B-score at 10 µM; 0.44% of 310,000 active; Q96LB2;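 active means calcium response B-score plate-corrected fluorescence ratio at least 3 library SD, with starting fluorescence B-score inside 5 SD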
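Assay system: stable human MrgX1 HEK293 cell line. Quantity: 15,000 cells per well. Schedule: cells plated overnight, dye loaded 0.5 h 37 °C, 0.5 h room temperature. Detection: Fluo-4 NW calcium-flux fluorescence, kinetic read. Read-out basis: peak-minus-minimum fluorescence over baseline, converted to B scores. Control set: positive and negative control wells on each plate.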
MrgX1 antag: blocks BAM8-22 activation of human MrgX1 receptor | Q96LB2 | MRGX1-HEK293 calcium flux, Fluo-4, BAM8-22 antagonism; hits give low values | B-score at 10 µM | 1.3% of 310,000 active | AID 588676;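 active means calcium-response B-score plate-corrected more than 3 library SD below zero, starting fluorescence within 5 deviations, no agonist response on first addition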;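 further: peak minus trough fluorescence over baseline after final BAM8-22 challenge near maximal dose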
RGS4 pot: RGS4 potentiation or activation. HEK293 M3R/inducible RGS4, carbachol calcium flux Fluo4; hits give low values. 0.92% of 310,000 active. B-score at 10 µM. AID 463111;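 active means B-score of the integrated calcium signal more than 4 SD below the library mean, with starting fluorescence not abnormally high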;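 further: negative B-score means reduced calcium response which marks RGS4 activation or potentiation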
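Material: M3R-expressing HEK293 line, RGS4 induced by doxycycline | Schedule: Overnight RGS4 induction, 30 min dye load 37 °C, 20 min compound RT | Measured by: Fluo4 fluorescence kinetic imaging of calcium | Read-out: Integrated calcium ratio converted to B score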
MrgX1 antag conf: reconfirmed antagonist of human MrgX1 receptor signaling. shares compounds with MrgX1 antag. MrgX1-HEK293, BAM8-22 calcium flux, Fluo-4; hits give low values. remaining BAM8-22 calcium response % of control (hits give low values), % at 10 µM. 19% of 2,300 active. AID 602420;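 active means remaining agonist calcium response no higher than 100% minus 3 SD of agonist-only control wells, with starting fluorescence near control levels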;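 further: agonist BAM8-22 given at a near maximal EC90 to ECmax level; peak minus minimum fluorescence divided by baseline after agonist addition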
HEK293 Ca flux: MrgX1 antagonist counter-screen hit in parental HEK293 cells; shares compounds with MrgX1 antag; Fluo-4 calcium fluorescence, FDSS; fluorescence ratio F(max-min)/F0 at 10 µM; 2% of 4,000 active; AID 624111;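 active means duplicate-averaged calcium fluorescence ratio at least three times the standard deviation of buffer wells, a nonspecific response in parental cells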
HEK293 Ca counter: counter-screen for MrgX1 allosteric activators: effect in parental HEK293 cells; shares compounds with MrgX1 antag; parental HEK293 calcium flux, Fluo-4 fluorescence ratio; hits give high values; fluorescence ratio F(max-min)/F0 at 10 µM; 0.4% of 4,000 active;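 active means calcium fluorescence ratio, averaged over duplicates, at least 3 SD of the buffer-well ratio, meaning a nonspecific response in receptor-free cells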;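 further: untransfected parental HEK293 lacking MrgX1 used as counterscreen for MrgX1 allosteric activators; fluorescence change taken during the second addition on a kinetic imager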
HEK293 Ca cntr2: activity in parental HEK293 cells lacking MrgX1 receptor; shares compounds with MrgX1 antag; Fluo-4 calcium fluorescence (FDSS); hits give high values; fluorescence ratio F(max-min)/F0 at 10 µM; 8.7% of 4,000 active;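 active means calcium fluorescence ratio at least three times the spread of buffer wells, meaning a non-specific response in parental cells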
Starred values were filed as active, the others as inactive; i = inactive; x = no result given; ! = a repeat was not active.

SMILES	MrgX1 allo act	RGS4 block	MrgX1 ag	MrgX1 antag	RGS4 pot	MrgX1 antag conf	HEK293 Ca flux	HEK293 Ca counter	HEK293 Ca cntr2
ClC1C(Cl)C(Cl)C(Cl)C(Cl)C1Cl (configuration not stated)	i	x	i	-6.9*!	x	i	i	i	i
CCOc1ccc(-c2cc(C)[n+](CCc3ccc(OC)c(OC)c3)c(-c3ccc(OCC)cc3)c2)cc1	i	i	i	-13*	-9.9*	70%*	i	i	i
O=C1NC(=S)N(c2ccc(F)cc2)C(=O)/C1=C/c1ccccc1O	i	i	i	i	i	x	x	x	x
O=c1[nH]c(=S)[nH]c(O)c1N=Nc1ccc(SC(F)F)cc1	i	i	i	i	i	x	x	x	x
CCCCn1c(=O)c(C(=O)NCc2ccccc2)c(O)c2ccccc21	i	i	i	i	i	x	x	x	x
Cc1sc2ncnc(N3CCC(C(=O)Nc4ccc(C#N)c(Cl)c4)CC3)c2c1C	i	i	i	-5.8*	i	i	i	i	i
O=c1[nH]c(=O)n(-c2cccc(F)c2)c(O)c1/C=C1\C=Nc2ccccc21	i	i	i	i	i	x	x	x	x
O=C(c1ccccc1)c1ccc(N=Nc2c(O)[nH]c(=O)[nH]c2=O)cc1	i	i	i	i	i	x	x	x	x
CN1CC(C(=O)c2cccs2)C(c2ccc(Cl)cc2)C1 (configuration not stated)	i	i	i	i	i	x	x	x	x
CCc1ccc(-n2c(O)c(/C=N/N3CCCCC3c3cccnc3)c(=O)[nH]c2=O)cc1 (configuration not stated)	i	i	i	-11*	i	i	i	i	i

Screens as filed in PubChem.
